Hits are enriched below; roughly 2.2% of the tested compounds scored in any of these assays.
ERAP1 HTS inh: inhibitors of human ERAP1 aminopeptidase; recombinant ERAP1, Leu-AMC fluorescence, 60 min; inhibition, % at 10.7 µM; 0.15% of 340,000 active;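 active means mean replicate inhibition of at least 30%, or all replicates individually reaching that 30% level; inactive means mean below 30% and not every replicate reaching it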;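 further: 0% = neutral control wells and 100% = L-leucinethiol positive control wells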
FGF22 binding-1: binders of recombinant human FGF22 by thermal shift; Q9HCT0; SYPRO orange fluorescence; percent of sucrose octasulfate shift, DMSO zero; activity (Tm shift, normalised), % at 9.99 µM; 1.5% of 340,000 active;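 active means mean Tm shift, scaled 0 neutral to 100 positive control, at about 1.3% or above, every replicate too, limit read from the data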
Target sequence (Q9HCT0 whole entry, looked up): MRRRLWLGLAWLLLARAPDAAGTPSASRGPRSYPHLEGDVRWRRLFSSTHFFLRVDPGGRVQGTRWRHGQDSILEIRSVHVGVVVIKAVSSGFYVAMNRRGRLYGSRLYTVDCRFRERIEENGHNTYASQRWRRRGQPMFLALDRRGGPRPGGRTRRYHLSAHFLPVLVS
SIRT5 inh: inhibitors of human sirtuin-5 desuccinylase. Q9NXA8. Purified SirT5, succinyl-peptide AMC, trypsin-coupled fluorescence. inhibition, % at 15 µM. 1.1% of 330,000 active. AID 652115; in the data active means inhibition above about 15%
Target sequence (Q9NXA8 whole entry, looked up): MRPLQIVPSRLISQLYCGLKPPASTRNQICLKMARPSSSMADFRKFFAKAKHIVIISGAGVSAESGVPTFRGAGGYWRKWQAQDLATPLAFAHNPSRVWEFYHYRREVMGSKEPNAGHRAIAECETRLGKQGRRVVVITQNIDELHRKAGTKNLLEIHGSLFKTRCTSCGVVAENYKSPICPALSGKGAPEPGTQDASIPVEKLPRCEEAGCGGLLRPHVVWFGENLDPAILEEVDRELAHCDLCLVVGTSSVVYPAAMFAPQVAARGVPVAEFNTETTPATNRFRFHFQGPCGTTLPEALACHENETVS
FN deposit inh: fibronectin deposition inhibition | inhibition, % at 12.6 µM | AID 743247 | 0.086% of 350,000 active | AH1F fibroblasts, Alexa488-fibronectin deposition fluorescence, overnight;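 active means mean inhibition across replicates of 30% or more, regardless of how many single replicates reach that level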;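 further: positive control wells lacked labelled fibronectin entirely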
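Schedule: 1 h cell adhesion before compound, then overnight fibronectin incubation; test system: AH1F fibroblast monolayer depositing Alexa488-labelled fibronectin into matrix; quantity: 10000 AH1F cells per well; probe or stimulus: fluorescent fibronectin at 24 nM final; signal: fluorescence, ex 485 nm, em 525 nm; evaluation: percent inhibition as loss of matrix-bound fibronectin fluorescence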
PGC1a acetyl inh: lowers PGC1a acetylation signal in U2OS cells; inhibition, % at 15.6 µM; 0.17% of 350,000 active; AID 651687; AlphaScreen anti-acetyl-lysine; with virally co-expressed GCN5 acetyltransferase;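 active means every replicate shows inhibition of at least 40%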;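 further: 0% = neutral control wells and 100% = positive control wells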
FGF22 binding-2: binds human FGF22 shifting its melting temperature; shares compounds with FGF22 binding-1; recombinant FGF22 thermal shift, SYPRO orange fluorescence; thermal shift activity, °C (ΔTm) at 38 µM; 2% of 1,000 active; AID 720646;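 active means fitted rise in melting shift crosses a set limit at or below the top valid dose tested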
FGF22 TSA DP: binders of human FGF22 by thermal shift; Thermal shift assay, SYPRO orange, melting temperature shift; AID 743017; 50 tested, under 10 active; shares compounds with FGF22 binding-1; Tm shift (activity), % at 38 µM;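 active means compounds whose fitted dose curve of melting temperature shift rises past a set threshold within the tested doses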
SYPRO no-protein: compound-only SYPRO artifact for FGF22 binders; shares compounds with FGF22 binding-1; compound-only SYPRO orange thermal shift counter-screen, no protein; AC50, µM (series often up to 38 µM); 2% of 1,000 active; AID 743019;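 active means rising signal whose fitted curve reaches the 0.54 level within the top valid dose, showing a melting point, actives reach about 13 µM in these data; inactive means the rest, including activity in the opposite direction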; further: value is where the raw curve crosses a fixed level and not half-maximal
* marks the source's active call; other numbers are inactive results; i = inactive; . = no result given; [ ] = another dose, or the depositor's remark.

SMILES	ERAP1 HTS inh	FGF22 binding-1	SIRT5 inh	FN deposit inh	PGC1a acetyl inh	FGF22 binding-2	SYPRO no-protein	others
NC(=O)c1cccnc1Nc1ccccc1F	-3.6	1.4*	0.3	2.7	.	0.114	i
CO[C@H]1CN(C)C(=O)c2ccc(NC(=O)Nc3cc(Cl)cc(Cl)c3)cc2OC[C@H](C)NC[C@H]1C	-6.0	-0.9	-8.5	14.7	34.8	.	.
COc1ccc(C(C(=O)NC2CCCCC2)n2c(=O)c(-c3cc4ccccc4[nH]3)nc3ccccc32)cc1 (stereo not given)	.	0.0	-1.1	0.9	.	.	.
O=C(OCC(=O)c1cccs1)c1cccc(C(=O)OCC(=O)c2cccs2)n1	-2.1	2.2*	-3.4	.	-2.8	0.026	i
Cc1[nH]c2ccccc2c1C(=O)NS(=O)(=O)Nc1ccc(Cl)cc1	-3.5	1.6*	-6.3	0.0	1.3	-0.191	i	FGF22 TSA DP=-0.2
C[C@H](NC(=O)C[C@@H]1CC[C@@H](NC(=O)Nc2ccc3c(c2)OCO3)[C@H](CO)O1)c1ccccc1	0.5	0.4	-3.5	-9.3	1.6	.	.
O=C(C[C@H]1CC[C@H]2[C@@H](COC[C@H](O)CN2Cc2ccccc2)O1)NCCc1ccccc1	-2.3	1.6*	-2.7	-7.1	-6.7	0.142	i
Cc1cccc(C)c1NC1=NC(C)(C)N=C(N)N1	.	.	.	.	-4.9	.	.
O=c1ccc2nc3ccccc3sc-2c1	7.6	1.7*	0.6	-10.4	-14.3	-0.447	i
CCNC(=O)[C@@H]1[C@@H](CO)[C@@H]2Cn3c(ccc(-c4ccncc4)c3=O)[C@@H]2N1Cc1ccccc1	-0.4	0.6	0.6	.	.	.	.
Clc1ccc(-c2cnc3ccccc3n2)cc1	.	.	.	-5.0	.	.	.
COCC(=O)N(C)C[C@H]1Oc2ncc(-c3ccc(C#N)cc3)cc2C(=O)N([C@H](C)CO)C[C@@H]1C	.	.	.	1.0	3.7	.	.
CC(C)C(=O)Nc1ncc(Cc2ccccc2Cl)s1	4.1	-0.4	1.0	3.5	-29.8	.	.
COc1ccc2c3c([nH]c2c1)[C@H](CO)N(C(=O)Nc1ccc(F)cc1)CC31CCN(S(=O)(=O)c2ccccc2)CC1	.	.	.	.	-0.4	.	.
NC(=O)CC(NC(=O)Cc1ccc(Br)cc1)c1ccc(NCC2CC2)c([N+](=O)[O-])c1 (stereo not given)	-0.2	0.2	.	-10.9	0.8	.	.
Cn1ncc2c(Nc3ccc(Cl)c(Cl)c3)ncnc21	-0.1	9.1*	1.1	-30.5	-8.9	0.147	i
CCC(=O)N1[C@H](CO)[C@@H](c2ccccc2)C12CN(C(=O)c1cnccn1)C2	1.6	1.3*	-1.6	.	7.6	-0.085	i
O=C(CN1C(=O)NC2(CCOc3ccccc32)C1=O)Nc1ccc(Br)cc1F (stereo not given)	-2.4	1.7*	-2.9	5.3	2.8	-0.342	i
O=C(CNCc1ccccc1)Nc1cccc(Cl)c1Cl	0.4	0.1	0.3	-2.7	1.6	.	.
COC(=O)C[C@@H]1CC[C@H]2[C@@H](COc3ccc(NC(=O)NC(C)C)cc3C(=O)N2C)O1	0.2	1.3*	-4.8	-15.0	2.0	0.025	i
C/C=C/c1cnc2c(c1)C(=O)N([C@H](C)CO)C[C@H](C)[C@H](CN(C)C(=O)NC1CCCCC1)O2	-0.3	0.2	4.6	5.9	3.9	.	.
N#CCc1nn(-c2ccccc2)c2ncnc(N)c12	-0.4	1.5*	-1.1	3.6	.	-0.003	i
CC=Cc1ccc2n(c1=O)C[C@H]1[C@H](CO)[C@@H](C(=O)NCCC)[C@@H]2N1CCC(F)(F)F (mixture of isomers)	0.3	0.0	-28.9	.	.	.	.
COc1cc(NS(=O)(=O)c2ccc(NC(=S)NC(C)=O)cc2)nc(OC)n1	4.6	-0.1	-0.7	6.5	10.7	.	.
Cc1ccc(C[n+]2cc(-c3ccc(Cl)cc3)n3c2CCC3)cc1	2.1	0.2	-3.3	-13.7	-3.6	.	.
SMILES	ERAP1 HTS inh	FGF22 binding-1	SIRT5 inh	FN deposit inh	PGC1a acetyl inh	FGF22 binding-2	SYPRO no-protein	others
O=C(C[C@H]1C[C@H]2c3cc(NC(=O)NC4CCCC4)ccc3O[C@H]2[C@@H](CO)O1)NCCN1CCCCC1	-3.1	19.1*	-2.6	13.0	-0.9	-0.01[42 µM]	i
COc1ccccc1CNC(=O)C[C@@H]1C[C@@H]2c3cc(NC(=O)Nc4ccc(C(F)(F)F)cc4)ccc3O[C@@H]2[C@H](CO)O1	1.8	-0.2	1.6	-4.5	-4.6	.	.
CCc1nnc(NC(=O)CN2CCN(Cc3ccc(C)cc3)CC2)s1	-6.7	1.7*	0.3	-7.0	.	0.157	i
CCOC(=O)c1c(C)[nH]c(C)c1C(=O)COC(=O)/C=C/c1ccccc1[N+](=O)[O-]	0.6	2.0*	0.1	-2.4	-8.9	-0.03	i
COc1ccccc1-c1ccc2n(c1=O)C[C@@H]1[C@@H](CO)[C@H](C(=O)NC3CCC3)N(C(=O)NC(C)C)[C@H]21	0.4	15.1*	-12.6	.	.	0.026	i
CCCC#Cc1ccc2c(c1)O[C@H](CN(C)S(=O)(=O)c1cccc(F)c1)[C@H](C)CN([C@@H](C)CO)S2(=O)=O	-1.3	-0.5	1.8	-23.9	2.8	.	.
CCOCCCNS(=O)(=O)c1ccc(NC(=O)c2ccccc2)cc1	-1.9	1.8*	-5.2	.	-2.4	0.028	i
O=C(C[C@H]1CC[C@@H](NC(=O)Nc2cc(F)ccc2F)[C@@H](CO)O1)Nc1ccc(-c2ccccc2)cc1	3.0	1.3*	1.4	-2.1	-4.7	0.113[42 µM]	i
CCCNC(=O)N1CC(=O)N2[C@H](C1)[C@H](c1ccc(-c3ccncc3)cc1)[C@@H]2CO	1.6	.	-1.2	.	-7.9	.	.
Cc1ccccc1S(=O)(=O)N1CC[C@@H]2[C@@H](CO)N(C)c3ccc(-c4ccc(F)cc4)cc3[C@@H]21	.	.	.	-2.6	-3.0	.	.
COc1ccc(C)cc1NS(=O)(=O)c1ccc(NS(=O)(=O)c2ccc(NC(C)=O)cc2)cc1	1.6	2.9*	2.5	.	.	-0.008	i	FGF22 TSA DP=0.1
O=C(O)CCN(Cc1ccccc1)S(=O)(=O)c1ccccc1Cl	1.0	2.9*	-3.9	3.2	2.1	-0.164	i
COC(=O)c1cn(C[C@H](Cc2ccccc2)NC(=O)Nc2ccccc2)nn1	-0.8	-0.1	0.8	.	.	.	.
COCC(=O)Nc1ccc2c(c1)OC[C@H](C)N(Cc1cccnc1)C[C@H](C)[C@H](OC)CN(C)C2=O	-2.2	-0.1	4.9	-1.2	-13.9	.	.

Screens: PubChem BioAssay, Broad Institute
